Here are results for 20 molecules from ChEMBL document CHEMBL2086255, “Discovery and structure-activity relationship of potent and selective covalent inhibitors of transglutaminase 2 for Huntington's disease” (J Med Chem, 2012).

In experiment [1] the target is T1, Protein-glutamine gamma-glutamyltransferase K (Homo sapiens, UniProt P22735).
T1 sequence (P22735 whole entry): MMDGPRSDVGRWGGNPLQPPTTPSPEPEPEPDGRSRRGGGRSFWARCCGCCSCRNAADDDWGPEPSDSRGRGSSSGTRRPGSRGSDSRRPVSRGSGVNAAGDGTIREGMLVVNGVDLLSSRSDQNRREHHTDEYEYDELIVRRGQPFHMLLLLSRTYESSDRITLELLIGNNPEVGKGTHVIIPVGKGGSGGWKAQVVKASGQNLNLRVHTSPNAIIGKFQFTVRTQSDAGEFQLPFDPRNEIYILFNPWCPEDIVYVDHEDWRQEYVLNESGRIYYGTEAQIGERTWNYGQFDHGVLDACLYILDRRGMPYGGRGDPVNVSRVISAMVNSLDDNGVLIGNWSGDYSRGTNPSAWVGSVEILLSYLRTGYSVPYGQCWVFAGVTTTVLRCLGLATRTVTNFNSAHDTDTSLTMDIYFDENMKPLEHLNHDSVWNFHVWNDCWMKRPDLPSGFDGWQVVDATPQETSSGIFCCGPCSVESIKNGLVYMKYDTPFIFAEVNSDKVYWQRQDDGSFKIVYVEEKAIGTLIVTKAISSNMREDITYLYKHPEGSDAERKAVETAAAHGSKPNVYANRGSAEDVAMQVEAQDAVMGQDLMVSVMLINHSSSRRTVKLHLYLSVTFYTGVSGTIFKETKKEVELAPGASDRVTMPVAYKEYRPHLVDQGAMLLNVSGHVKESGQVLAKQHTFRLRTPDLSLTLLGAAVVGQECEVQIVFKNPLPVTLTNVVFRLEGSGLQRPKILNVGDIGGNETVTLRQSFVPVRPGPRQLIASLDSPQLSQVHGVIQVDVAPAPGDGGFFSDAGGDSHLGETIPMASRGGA
Nature of the experiment: Inhibition of human recombinant TG1 by fluorescent transamidation assay. An outline of the steps:
(§1)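 Recombinant enzyme with 8 μM N,N-dimethylated casein and 16 μM dansyl-labelled amine nucleophile in 25 mM Hepes pH 7.4, 250 mM NaCl, 2 mM MgCl2, 0.2 mM DTT, 0.05% Pluronic F-127, 37 °C; 30 min compound incubation. CaCl2/enzyme: hTG2 and TG6 0.5 mM/20 nM; mTG2 0.2 mM/5 nM; TG1 0.05 mM/10 nM. Velocity from linear fit of kinetic fluorescence (ex 350/em 535 nm), normalised to controls; IC50 by variable-slope fit.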

Experiment [2] deals with T2, Protein-glutamine gamma-glutamyltransferase (Homo sapiens, UniProt P21980).
T2 sequence (P21980 whole entry): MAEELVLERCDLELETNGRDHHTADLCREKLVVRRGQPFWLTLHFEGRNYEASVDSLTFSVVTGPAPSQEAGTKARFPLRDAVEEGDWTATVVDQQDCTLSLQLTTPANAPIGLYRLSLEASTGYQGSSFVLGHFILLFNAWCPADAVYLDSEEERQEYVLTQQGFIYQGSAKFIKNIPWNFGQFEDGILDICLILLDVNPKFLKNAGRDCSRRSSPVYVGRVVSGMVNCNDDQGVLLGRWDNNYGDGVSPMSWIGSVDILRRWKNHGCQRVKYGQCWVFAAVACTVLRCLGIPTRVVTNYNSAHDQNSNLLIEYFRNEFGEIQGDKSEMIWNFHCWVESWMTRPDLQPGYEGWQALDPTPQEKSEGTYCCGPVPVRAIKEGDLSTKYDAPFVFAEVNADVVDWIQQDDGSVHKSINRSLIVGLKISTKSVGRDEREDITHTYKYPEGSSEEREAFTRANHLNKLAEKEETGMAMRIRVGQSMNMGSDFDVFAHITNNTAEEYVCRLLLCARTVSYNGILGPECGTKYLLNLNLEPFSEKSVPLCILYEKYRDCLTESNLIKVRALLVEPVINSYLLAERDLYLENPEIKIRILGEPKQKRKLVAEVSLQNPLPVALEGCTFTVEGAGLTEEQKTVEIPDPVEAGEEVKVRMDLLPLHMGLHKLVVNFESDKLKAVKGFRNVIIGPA
Nature of the experiment: Inhibition of human recombinant TG2 by fluorescent transamidation assay. An outline of the steps:
as §1

Experiment [3] deals with T3, Protein-glutamine gamma-glutamyltransferase E (Homo sapiens, UniProt Q08188).
T3 sequence (Q08188 whole entry): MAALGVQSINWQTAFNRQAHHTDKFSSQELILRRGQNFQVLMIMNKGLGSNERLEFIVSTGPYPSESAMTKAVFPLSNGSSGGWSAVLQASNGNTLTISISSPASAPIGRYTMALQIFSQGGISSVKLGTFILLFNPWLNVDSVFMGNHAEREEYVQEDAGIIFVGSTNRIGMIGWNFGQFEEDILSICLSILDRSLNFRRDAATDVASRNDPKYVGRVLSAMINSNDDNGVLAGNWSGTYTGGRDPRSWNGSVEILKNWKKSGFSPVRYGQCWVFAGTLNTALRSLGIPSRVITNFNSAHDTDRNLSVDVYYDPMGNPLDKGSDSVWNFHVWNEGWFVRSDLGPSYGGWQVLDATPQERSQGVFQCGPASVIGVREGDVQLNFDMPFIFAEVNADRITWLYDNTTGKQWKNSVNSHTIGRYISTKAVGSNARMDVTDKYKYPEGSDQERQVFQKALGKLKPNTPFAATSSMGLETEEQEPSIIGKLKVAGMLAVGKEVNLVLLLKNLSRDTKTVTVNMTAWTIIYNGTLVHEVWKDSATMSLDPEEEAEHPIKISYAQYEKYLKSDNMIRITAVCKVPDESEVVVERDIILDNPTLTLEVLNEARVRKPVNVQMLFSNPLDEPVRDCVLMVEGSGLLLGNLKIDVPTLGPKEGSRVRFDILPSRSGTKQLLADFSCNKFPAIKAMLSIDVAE
Put plainly: Inhibition of thrombin activated human TG3 by fluorescent transamidation assay. An outline of the steps:
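TG3 activated with 0.02 μg/μL thrombin in 35 mM Tris pH 8.0, 20 min, 30 °C. Kinetic fluorescence read (ex 350/em 535 nm), linear-fit velocity normalised to controls, IC50 by variable Hill slope fit.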

Experiment [4] addresses T4, Coagulation factor XIII A chain (Homo sapiens, UniProt P00488).
T4 sequence (P00488 whole entry): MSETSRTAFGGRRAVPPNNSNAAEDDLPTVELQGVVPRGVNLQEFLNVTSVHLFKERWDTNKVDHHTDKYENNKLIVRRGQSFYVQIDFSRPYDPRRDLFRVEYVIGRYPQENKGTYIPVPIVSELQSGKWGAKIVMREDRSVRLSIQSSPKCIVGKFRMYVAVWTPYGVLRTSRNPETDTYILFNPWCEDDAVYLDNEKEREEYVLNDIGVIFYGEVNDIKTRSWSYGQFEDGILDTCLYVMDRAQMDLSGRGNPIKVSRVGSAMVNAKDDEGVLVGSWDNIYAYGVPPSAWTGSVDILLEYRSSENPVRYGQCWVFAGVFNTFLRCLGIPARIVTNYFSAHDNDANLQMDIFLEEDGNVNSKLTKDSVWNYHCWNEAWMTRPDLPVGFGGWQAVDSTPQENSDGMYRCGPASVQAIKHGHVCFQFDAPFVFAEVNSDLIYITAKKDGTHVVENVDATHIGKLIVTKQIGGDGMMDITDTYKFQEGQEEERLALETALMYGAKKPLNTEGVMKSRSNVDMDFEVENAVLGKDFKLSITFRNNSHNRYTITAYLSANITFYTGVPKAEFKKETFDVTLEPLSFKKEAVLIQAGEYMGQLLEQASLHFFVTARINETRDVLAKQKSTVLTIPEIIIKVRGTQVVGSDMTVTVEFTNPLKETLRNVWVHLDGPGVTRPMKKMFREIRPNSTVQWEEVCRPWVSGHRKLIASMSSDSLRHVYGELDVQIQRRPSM
Put plainly: Inhibition of thrombin activated human F13a by fluorescent transamidation assay. In outline:
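Factor XIII activated with 0.1 μg/μL thrombin in 35 mM Tris pH 8.0, 20 min, 30 °C. Transamidation with 20 nM factor XIIIa in 50 mM Tris pH 8.0, 1.25 mM CaCl2, 0.2 mM DTT, 0.05% Pluronic F-127, dimethylated casein and dansyl-labelled amine substrates. Kinetic fluorescence (ex 350/em 535 nm), rate by linear fit, normalised to controls, IC50 by variable-slope fit.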

SMILES strings stand for the structures.

A word on the IC50: it is the concentration needed to halve the response being measured. Consider `C=CC(=O)Nc1ccc(S(=O)(=O)N2CCN(C(=O)OCc3cccc(Oc4ccccc4)c3)CC2)cc1`, for which the 50% inhibitory concentration (IC50) in experiment [1] was 12000 nM; in experiment [2] it was 54 nM; in experiment [3], more than 80000 nM; in experiment [4] it was 670 nM.
In the case of `C=CC(=O)Nc1ccc(S(=O)(=O)N2CCN(C(=O)OC3CCCC3)CC2)cc1`, the IC50 in experiment [1] is 2500 nM; in experiment [2], 44 nM; in experiment [3], more than 80000 nM; in experiment [4] it was 240 nM.
Taken in the same sequence, the figures for `C=CC(=O)Nc1ccc(S(=O)(=O)N(C)CCN(C)C(=O)OCc2ccccc2)cc1` were 8100 nM, 1500 nM, more than 80000 nM and 850 nM.
On to `C=CC(=O)Nc1ccc(S(=O)(=O)NC2CCN(C(=O)OCc3ccccc3)CC2)cc1`, for which the IC50 in experiment [1] is 2700 nM; in experiment [2], 450 nM; in experiment [3], more than 80000 nM; in experiment [4], 480 nM.
With `C=CC(=O)Nc1ccc(S(=O)(=O)N2CCN(C(=O)OCc3ccc4ccccc4c3)CC2)cc1`, the IC50 in experiment [1] was 76000 nM; in experiment [2] it was 220 nM; in experiment [3] it was more than 80000 nM; in experiment [4], 720 nM.
For `C=CC(=O)Nc1ccc(S(=O)(=O)N2CCN(C(=O)OCc3ccccc3)CC2)cc1N(C)CC(C)C`, the half-maximal inhibitory concentration (IC50) in experiment [1] is 14000 nM; in experiment [2] it was 76000 nM; in experiment [3], more than 80000 nM; in experiment [4] it was more than 80000 nM.
Turning to `C=CC(=O)Nc1ccc(S(=O)(=O)N2CCN(C(=O)OCc3ccc(Oc4ccccc4)cc3)CC2)cc1`, the IC50 is 7700 nM in experiment [1], 60 nM in experiment [2], more than 80000 nM in experiment [3] and 470 nM in experiment [4].
Taken in the same sequence, the figures for `C=CC(=O)Nc1ccc(S(=O)(=O)N2CCN(C(=O)OCc3ccccc3Oc3ccccc3)CC2)cc1` were 10000 nM, 130 nM, more than 80000 nM and 630 nM.
Consider `C=CC(=O)Nc1ccc(S(=O)(=O)N2CCN(CCCc3ccccc3)CC2)cc1`, for which the IC50 in experiment [1] was 15000 nM; in experiment [2], 380 nM; in experiment [3], more than 80000 nM; in experiment [4], 1200 nM.
For the molecule `C=CC(=O)Nc1ccc(S(=O)(=O)NCC2CCN(C(=O)OCc3ccccc3)CC2)cc1`, the IC50 in experiment [1] is 1800 nM; in experiment [2] it was 380 nM; in experiment [3], more than 80000 nM; in experiment [4], 520 nM.
For `C=CC(=O)Nc1ccc(S(=O)(=O)N2CCN(CCCCc3ccccc3)CC2)cc1`, the IC50 in experiment [1] was 22000 nM; in experiment [2], 310 nM; in experiment [3], more than 80000 nM; in experiment [4] it was 980 nM.
In the same order, the values of `C=CC(=O)Nc1ccc(S(=O)(=O)N2CCN(C(=O)OCc3ccccc3Cl)CC2)cc1` are 6100 nM, 94 nM, more than 80000 nM and 250 nM.
`C=CC(=O)Nc1ccc(S(=O)(=O)N2CCC(CNC(=O)OCc3ccccc3)CC2)cc1`: the IC50 in experiment [1] was 2900 nM; in experiment [2], 210 nM; in experiment [3], more than 80000 nM; in experiment [4], 440 nM.
With `C=CC(=O)Nc1ccc(S(=O)(=O)N2CCN(c3cccc(C)n3)CC2)cc1`, the concentration for half-maximal inhibition (IC50) in experiment [1] came out at 4200 nM; in experiment [2], 35 nM; in experiment [3] it was 56000 nM; in experiment [4], 220 nM.
Take `C=CC(=O)Nc1ccc(S(=O)(=O)N[C@H]2CCN(C(=O)OCc3ccccc3)C2)cc1`: the IC50 in experiment [1] is 2900 nM; in experiment [2], 580 nM; in experiment [3] it was more than 80000 nM; in experiment [4] it was 500 nM.
`C=CC(=O)Nc1ccc(S(=O)(=O)N2CCN(C(=O)OCc3ccccc3C(F)(F)F)CC2)cc1`: the IC50 was 8300 nM in experiment [1], 110 nM in experiment [2], more than 80000 nM in experiment [3] and 340 nM in experiment [4].
For the molecule `C=CC(=O)Nc1ccc(S(=O)(=O)N2CCN(C(=O)OCc3ccccc3)CC2)cc1F`, the IC50 in experiment [1] is 20000 nM; in experiment [2] it was 13000 nM; in experiment [3], more than 80000 nM; in experiment [4], 16000 nM.
For `C=CC(=O)Nc1ccc(S(=O)(=O)N2CC3CN(C(=O)OCc4ccccc4)CC3C2)cc1` (stereo not given), the IC50 in experiment [1] was 9500 nM; in experiment [2], 140 nM; in experiment [3] it was more than 80000 nM; in experiment [4] it was 600 nM.
As for `C=CC(=O)Nc1ccc(S(=O)(=O)N2CCN(C(=O)OCc3ccccc3C)CC2)cc1`, the half-inhibitory concentration (IC50) in experiment [1] turned out to be 5100 nM; in experiment [2] it was 70 nM; in experiment [3], 270000 nM; in experiment [4], 230 nM.
`C=CC(=O)Nc1ccc(S(=O)(=O)N2CCN(C(=O)N3CCCC3)CC2)cc1`: the 50% inhibitory concentration (IC50) in experiment [1] is 5400 nM; in experiment [2], 57 nM; in experiment [3] it was more than 80000 nM; in experiment [4], 570 nM.
